The record followed here is ChEMBL document CHEMBL2176942 (J Med Chem, 2012).

The structures appear in SMILES notation.

A short description of series [1]: Mean residence time in rat at 10 mg/kg, po. Type of series: ADME, organism-based. Also on record: dose 10 mg/kg, route oral. The conditions noted are these: in vivo. Put shortly: (§1)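 Rats starved overnight, then given 10 mg/kg po as a suspension in 0.3% Tween-80 and 0.5% Methocel, or 2 mg/kg iv in 70% PEG400. Plasma was solid-phase extracted and assayed by HPLC-UV (LOQ 6 ng/mL, calibration in blank plasma). Parameters were derived by noncompartmental analysis.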

A short description of series [2]: Mean residence time in rhesus monkey at 10 mg/kg, po. The series is classed as ADME, organism-based, Macaca mulatta. Also noted: dose 10 mg/kg, route oral. The conditions noted are these: in vivo. In short, it runs like this:
(§2)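 Rhesus monkeys fasted overnight, then dosed iv at 2 mg/kg in 70% PEG400 or orally at 10 mg/kg as a suspension in 0.3% Tween-80 and 0.5% Methocel. Plasma was kept frozen at about −20 °C, extracted by solid-phase extraction and assayed by HPLC-UV against blank-plasma standards (LOQ 6 ng/mL). Parameters came from noncompartmental analysis.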

Series [3] can be described thus: Oral bioavailability rhesus monkey. The series is classed as ADME, organism-based, Macaca mulatta. The conditions noted are these: in vivo. In short, it runs like this: as §2
Series [4] can be described thus: AUC in rat at 10 mg/kg, po. Type of series: ADME, organism-based. Also on record: dose 10 mg/kg, route oral. The conditions noted are these: plasma. In short, it runs like this:
as §1

The nature of series [5]: Cmax in rat at 10 mg/kg, po. The series is classed as ADME, organism-based. Also noted: dose 10 mg/kg, route oral. The conditions noted are these: in vivo. In short, it runs like this:
as §1

Series [6] can be described thus: Volume of distribution at steady state in rhesus monkey at 2 mg/kg, iv. Type of series: ADME, organism-based, Macaca mulatta. Also on record: dose 2 mg/kg, route intravenous. To be noted: in vivo, read-out: Vdss. Put shortly:
as §2

Series [7] is described as follows: Cmax in rhesus monkey at 10 mg/kg, po. To be noted: in vivo. Type of series: ADME, organism-based, Macaca mulatta. Also on record: dose 10 mg/kg, route oral. Put shortly:
as §2

Series [8] in a line: AUC in rhesus monkey at 10 mg/kg, po. The series is classed as ADME, organism-based, Macaca mulatta. Also on record: dose 10 mg/kg, route oral. To be noted: plasma. Put shortly: (§3)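 Fasted overnight, then dosed orally at 10 mg/kg as a suspension in 0.3% Tween-80 and 0.5% Methocel. Blood kept on ice and centrifuged at 4 °C; plasma stored at about −20 °C. Solid-phase extraction, then HPLC with UV diode-array detection (200–400 nm) quantified by peak height against blank-plasma standards (LOQ 6 ng/mL). AUC from noncompartmental analysis.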

Series [9] is described as follows: Oral bioavailability in rat. The series is classed as ADME, organism-based. To be noted: in vivo. In short, it runs like this: as §1
The nature of series [10]: Permeability across human Caco2 cells at pH 7.4. Type of series: ADME, cell-based. To be noted: Caco-2, pH 7.4, read-out: permeability. In short, it runs like this: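 Caco-2 permeability run without BSA, with both chambers at pH 7.4; values are the average of at least two determinations.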
Series [11] is described as follows: Volume of distribution at steady state in dog at 2 mg/kg, iv. Type of series: ADME, organism-based, Canis lupus familiaris. Also on record: dose 2 mg/kg, route intravenous. The conditions noted are these: in vivo, read-out: Vdss. In short, it runs like this: (§4)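 Dogs starved overnight, then dosed 2 mg/kg iv in 70% PEG400 or 10 mg/kg orally as a suspension in 0.3% Tween-80/0.5% Methocel. Plasma was extracted by solid phase and quantified by HPLC with UV diode-array detection (LOQ 6 ng/mL). Parameters came from noncompartmental analysis.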

A short description of series [12]: AUC in dog at 10 mg/kg, po. Type of series: ADME, organism-based, Canis lupus familiaris. Also noted: dose 10 mg/kg, route oral. The conditions noted are these: plasma. In short, it runs like this:
as §3

Series [13] in a line: Half life in rhesus monkey at 2 mg/kg, iv. The series is classed as ADME, organism-based, Macaca mulatta. Also on record: dose 2 mg/kg, route intravenous. To be noted: in vivo. In short, it runs like this:
as §2

Series [14] can be described thus: Half life in dog at 2 mg/kg, iv. Type of series: ADME, organism-based, Canis lupus familiaris. Also noted: dose 2 mg/kg, route intravenous. The conditions noted are these: in vivo. In short, it runs like this:
as §4

A short description of series [15]: in vitro. The conditions noted are these: rat.
Series [16] can be described thus: Oral bioavailability in dog. Type of series: ADME, organism-based, Canis lupus familiaris. To be noted: in vivo. Put shortly:
as §4

Series [17] can be described thus: Mean residence time in dog at 10 mg/kg, po. Type of series: ADME, organism-based, Canis lupus familiaris. Also on record: dose 10 mg/kg, route oral. The conditions noted are these: in vivo. In short, it runs like this: as §4
Series [18] in a line: Half life in rat at 2 mg/kg, iv. The series is classed as ADME, organism-based. Also on record: dose 2 mg/kg, route intravenous. The conditions noted are these: in vivo. In short, it runs like this:
as §1

The nature of series [19]: Volume of distribution at steady state in rat at 2 mg/kg, iv. Type of series: ADME, organism-based. Also noted: dose 2 mg/kg, route intravenous. To be noted: in vivo, read-out: Vdss. In short, it runs like this: as §1
Series [20] can be described thus: in vitro. The conditions noted are these: human.
Series [21] has as its system Liver microsomes. Briefly: Drug metabolism in human liver microsomes assessed as formation of metabolite 3-(4-(2-(3-(3-hydroxycyclohexyl)-1-methyl-2-(pyridin-2-yl)-1H-indole-6-carboxamido)-2-methylpropanamido)phenyl)acrylic acid incubated for 30 mins by HPLC/MS method. Type of series: ADME, Microsome. The conditions noted are these: 0.5 h.
The test system of series [22] is Liver microsomes. Briefly: Drug metabolism in rat liver microsomes assessed as formation of metabolite 3-(4-(2-(3-(3-hydroxycyclohexyl)-1-methyl-2-(pyridin-2-yl)-1H-indole-6-carboxamido)-2-methylpropanamido)phenyl)acrylic acid incubated for 30 mins by HPLC/MS method. Type of series: ADME, Microsome. The conditions noted are these: 0.5 h.
Series [23] can be described thus: Clearance in rat at 2 mg/kg, iv. Type of series: ADME, organism-based. Also on record: dose 2 mg/kg, route intravenous. To be noted: in vivo.
The nature of series [24]: Cmax in dog at 10 mg/kg, po. The series is classed as ADME, organism-based, Canis lupus familiaris. Also on record: dose 10 mg/kg, route oral. To be noted: in vivo.
Series [25] in a line: Clearance in dog at 2 mg/kg, iv. The series is classed as ADME, organism-based, Canis lupus familiaris. Also noted: dose 2 mg/kg, route intravenous. To be noted: in vivo.

`Cn1c(-c2ccccn2)c(C2CCCC2)c2ccc(C(=O)NC3(C(=O)Nc4ccc(/C=C/C(=O)O)cc4)CCC3)cc21` [BILB-1941]: the mean residence time MRT in series [1] is 4.1 h; in series [2], 2.9 h; in series [17] it was 5.4 h. The bioavailability in [3] was found to be 70%; in series [9] it was 59%; in series [16], 64%. For the same molecule, the figures for the AUC in series [4], in series [8] and in series [12] were 22.7 µM·h, 20.5 µM·h and 99 µM·h, respectively. The Cmax came to 7.5 µM in series [5] and 6.4 µM in series [7]. The Vd came to 0.7 L/kg in series [6], 0.54 L/kg in [11] and 0.48 L/kg in series [19]. The Papp in [10] was 112 nm/s. The half-life in [13] was 1.7 h; in series [14], 4.3 h; in [15] (microsomes) it was 0.517 h; in series [18] it was 1.5 h; in [20] (microsomes) it was 1.42 h.

Turning to `Cn1c(-c2ccoc2)c(C2CCCC2)c2ccc(C(=O)NC3(C(=O)Nc4ccc(/C=C/C(=O)O)cc4)CCC3)cc21`, the Papp in series [10] was 75 nm/s. Further, the half-life in series [20] (microsomes) stood at 2.7 h.

Regarding `CN1CC[C@@](NC(=O)c2ccc3c(C4CCCC4)c(-c4cccc(N)n4)n(C)c3c2)(C(=O)Nc2ccc(/C=C/C(=O)O)cc2)C1`, the peak level in series [5] (Cmax) was 0.09 µM. For the same molecule, the Papp in series [10] was 29 nm/s. The molecule further had a half-life in series [20] (microsomes) of more than 5 h.

As to `Cn1c(-c2ccccn2)c(C2CCCCC2)c2ccc(C(=O)NC(C)(C)C(=O)Nc3ccc(/C=C/C(=O)O)cc3)cc21`, the Drug metabolism result in [21] and in series [22] was “Active” each time.

`Cn1c(-c2ccccn2)c(C2CCCC2)c2ccc(C(=O)NC(C)(C)C(=O)Nc3ccc(/C=C/C(=O)O)cc3)cc21`: the mean residence time MRT in series [1] came out at 1.7 h. The molecule further had an AUC in series [4] of 7.2 µM·h. The molecule further displayed a Cmax in series [5] of 6.4 µM. In addition, the clearance in series [23] stood at 1.09 L/h/kg. Moreover, the bioavailability in series [9] is 46%. Further, the Papp in series [10] was 65 nm/s. Moreover, the half-life in series [18] is 1.7 h. In series [19], the Vd is 1.3 L/kg.

On to `Cc1ccc(-c2c(C3CCCC3)c3ccc(C(=O)NC4(C(=O)Nc5ccc(/C=C/C(=O)O)cc5)CCC4)cc3n2C)nc1`, for which the Papp in [10] was 69 nm/s. Besides, the half-life is 0.4 h in series [15] (microsomes) and 0.883 h in series [20] (microsomes).

In [20] (liver microsomes), `Cn1c(-c2ccc(F)cn2)c(C2CCCC2)c2ccc(C(=O)NC3(C(=O)Nc4ccc(/C=C/C(=O)O)cc4)CCC3)cc21` showed a half-life of 2.78 h.

With `Cn1c(-c2ccccn2)c(C2CCCC2)c2ccc(C(=O)NC3(C(=O)Nc4ccc(/C=C/C(=O)O)cc4)CCCC3)cc21`, the Papp in series [10] was 126 nm/s. Further, the half-life in [15] (microsomes) amounted to 0.317 h; in [20] (microsomes) it was 1.6 h.

Regarding `Cn1c(-c2ccncc2)c(C2CCCC2)c2ccc(C(=O)NC3(C(=O)Nc4ccc(/C=C/C(=O)O)cc4)CCCC3)cc21`, the Papp in series [10] came out at 8 nm/s. The molecule also came in with a half-life in series [20] (liver microsomes) of 1.78 h.

With `Cn1c(-c2ccc(Cl)cc2)c(C2CCCC2)c2ccc(C(=O)NC3(C(=O)Nc4ccc(/C=C/C(=O)O)cc4)CCC3)cc21`, the half-life in series [15] (liver microsomes) and in series [20] (liver microsomes) was more than 5 h in each case.

In the case of `COc1ccc(-c2c(C3CCCC3)c3ccc(C(=O)NC4(C(=O)Nc5ccc(/C=C/C(=O)O)cc5)CCC4)cc3n2C)cn1`, the Papp in series [10] turned out to be 15 nm/s. Besides, the half-life in series [15] (liver microsomes) was 1.02 h; in [20] (liver microsomes), 1.58 h.

With `Cn1c(-c2ccncc2)c(C2CCCC2)c2ccc(C(=O)NC3(C(=O)Nc4ccc(/C=C/C(=O)O)cc4)CCC3)cc21`, the Papp in series [10] was 29 nm/s. Besides, the half-life is 1.15 h in [15] (liver microsomes) and 1.87 h in [20] (liver microsomes).

For the molecule `Cn1c(-c2ccc(Cl)cn2)c(C2CCCC2)c2ccc(C(=O)NC3(C(=O)Nc4ccc(/C=C/C(=O)O)cc4)CCCC3)cc21`, the half-life in series [20] (liver microsomes) was more than 5 h.

With `Cn1c(-c2cnccn2)c(C2CCCC2)c2ccc(C(=O)NC3(C(=O)Nc4ccc(/C=C/C(=O)O)cc4)CCC3)cc21`, the Cmax in [24] is 10.9 µM; in series [5], 7.8 µM. Moreover, the values for the MRT in [1] and in series [17] were 2.4 h and 3.9 h, respectively. Further, the AUC in series [4] stood at 17.7 µM·h; in series [12], 37.4 µM·h. In addition, the clearance is 0.408 L/h/kg in series [23] and 0.258 L/h/kg in series [25]. Moreover, the bioavailability in [9] came out at 41%; in series [16], 54%. The Papp in [10] turned out to be 100 nm/s. Besides, the figures for the Vd in series [11] and in series [19] were 0.75 L/kg and 0.58 L/kg, respectively. For the same molecule, the half-life in [14] is 1.6 h; in series [15] (liver microsomes), 0.933 h; in [18] it was 2.2 h; in series [20] (liver microsomes), 1.6 h.

As to `Cn1c(-c2ccc(Cl)cn2)c(C2CCCC2)c2ccc(C(=O)NC(C)(C)C(=O)Nc3ccc(/C=C/C(=O)O)cc3)cc21`, the Papp in [10] was 18 nm/s. This molecule returned a half-life in series [20] (microsomes) of 3.93 h.

`Cn1c(-c2cccc(N)n2)c(C2CCCC2)c2ccc(C(=O)NC3(C(=O)Nc4ccc(/C=C/C(=O)O)cc4)CCC3)cc21`: in [1], the MRT was determined as 3.4 h. For the same molecule, the area under the curve (AUC) in series [4] stood at 8.4 µM·h. In series [5], this molecule gave a peak concentration (Cmax) of 3.7 µM. Further, the Papp in series [10] worked out at 18 nm/s. Further, the results for the half-life in series [15] (liver microsomes) and in [20] (liver microsomes) were 1.03 h and more than 5 h, respectively.
